Measured values pooled from the literature.

| Compound | assay | test system | conditions | quantity | value |
| --- | --- | --- | --- | --- | --- |
| COCCOc1cnc2ccn([C@H](C)c3nnc4c(F)cc(-c5cnn(C)c5)cn34)c(=O)c2c1 | – | human, plasma | oral, 25 mg, multiple doses, once daily, patients | half-life | 6.3 h |
| CC(C)(O)c1ccccc1-c1ccc2[nH]c(/C=C/c3ccc(C(F)(F)F)cc3)nc2c1 | – | male human, plasma | oral, 5 mg, single dose, fasted, healthy volunteers | half-life | 29.9 h |
| CC(=O)OCOC(=O)C1CC(C)(C)N([O])C1(C)C (centres unmarked) | chemical stability | bovine, serum | – | half-life | 0.567 h |
| CC(C)(C)c1ccc(O)c(CN(Cc2cc(C(C)(C)C)ccc2O)C2CCC(NC(N)=O)CC2)c1 (centres unmarked) | – | male C57BL/6 mouse, plasma | intraperitoneal, 10 mg/kg, single dose | Vd | 3.7 L |
| CC(=O)N[C@@H](Cc1ccccc1)C(=O)N[C@@H](Cc1ccccc1)C(=O)N[C@@H](C)C(=O)N[C@@H](CC(C)C)C(=O)NCC(=O)N[C@@H](CC(C)C)C(=O)N[C@@H](C)C(=O)NCC(=O)N[C@@H](CC(=O)O)C(=O)N[C@@H](CC(=O)O)C(=O)O | chemical stability | human, plasma | 1 mM, pH 7.4 | half-life | 8.64 h |
| CC[C@H](C)[C@H](NC(=O)[C@H](CCC(=O)O)NC(=O)[C@H](CO)NC(=O)[C@@H](NC(=O)[C@@H](N)CO)C(C)C)C(=O)N[C@@H](CCC(N)=O)C(=O)N[C@@H](CC(C)C)C(=O)N[C@@H](CCSC)C(=O)N[C@@H](Cc1cnc[nH]1)C(=O)N[C@@H](CC(N)=O)C(=O)N[C@@H](CC(C)C)C(=O)NCC(=O)N[C@@H](CCCCN)C(=O)N[C@@H](Cc1cnc[nH]1)C(=O)N[C@@H](CC(C)C)C(=O)N[C@@H](CC(N)=O)C(=O)N[C@@H](CO)C(=O)N[C@@H](CCSC)C(=O)N[C@@H](CCC(=O)O)C(=O)N[C@@H](CCCN=C(N)N)C(=O)N[C@H](C(=O)N[C@@H](CCC(=O)O)C(=O)N[C@@H](Cc1c[nH]c2ccccc12)C(=O)N[C@@H](CC(C)C)C(=O)N[C@@H](CCCN=C(N)N)C(=O)N[C@@H](CCCCN)C(=O)N[C@@H](CCCCN)C(=O)N[C@@H](CC(C)C)C(=O)N[C@@H](CCC(N)=O)C(=O)N[C@@H](CC(=O)O)C(=O)N[C@H](C(=O)N[C@@H](Cc1cnc[nH]1)C(=O)N[C@@H](CC(N)=O)C(=O)N[C@@H](Cc1ccccc1)C(=O)O)C(C)C)C(C)C | chemical stability, HPLC | aqueous buffer | 0.5 mg/mL, 5 min, pH 6.5 | compound remaining | 100% |
| C[C@]1(c2nc3c(C(N)=O)cccc3[nH]2)CCCN1 | – | male rhesus monkey, plasma | oral, 5 mg/kg, single dose | AUC(0-inf) | 3.7 µM·h |
| COc1ccc([C@@H]2CN(C(=O)[C@@H](O)CO)C[C@@]2(C)[C@@H](C)O)cc1OC1CN(c2ccc(C)cn2)C1 | – | human, plasma | oral, 0.5 mg, single dose, healthy volunteers | half-life | 11.9 h |
| CC[C@H](C)[C@@H]1NC(=O)[C@@](C)(NC(=O)[C@H](CCCNC(=N)N)NC(=O)[C@H](CC(C)C)NC(=O)[C@@H](NC(=O)[C@H](CCC(N)=O)NC(=O)[C@H](CC(C)C)NC(C)=O)[C@@H](C)O)CCCC=CCCC[C@@](C)(C(=O)N[C@@H](CC(C)C)C(=O)N[C@@H](Cc2ccc3ccccc3c2)C(N)=O)NC(=O)[C@H](CCCNC(=N)N)NC(=O)[C@H](CCC(N)=O)NC1=O | – | male BALB/c mouse, plasma | intravenous, 15 mg/kg | Vd | 0.0946 L/kg |
| CC(C)n1cc(C#N)c2cc(-n3cc(C(=O)O)cn3)ccc21 | – | human, plasma | oral, 200 mg, single dose, fed, healthy volunteers | half-life | 15 h |
| CCn1c2ccccc2c2cc(-n3nncc3-c3ccccc3)ccc21 | – | female BALB/c mouse, plasma | intraperitoneal, 10 mg/kg, single dose | Vd/F | ~0.4 L |
